Source: ChEMBL document CHEMBL3102806, “1,2,4-Triazole/oxime hybrids as new strategy for nitric oxide donors: Synthesis, anti-inflammatory, ulceroginicity and antiproliferative activities” (Eur J Med Chem, 2014)

What was measured:
OVCAR-8 = experiment: Growth inhibition of human OVCAR8 cells assessed as cell growth at 10^-5 M after 48 hrs by sulforhodamine B assay relative to control; type: functional; details: OVCAR-8, 48 h, read-out: Activity
Procedure, shortened: (§1)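 NCI primary screen, one-dose format across about 60 human tumour cell lines. Single addition at 10^-5 M with 48 h incubation; SRB protein-binding dye end point read spectrophotometrically. Reported as percent growth of treated cells versus untreated controls.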

Rattus norvegicus = experiment: Antiinflammatory activity in albino rat assessed as inhibition of carrageenan-induced paw edema at 0.28 mmol/kg, po administered 30 mins prior to carrageenan-challenge measured after 5 hrs relative to control; type: functional
Procedure, shortened: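 Male albino rats in groups of four were fasted 24 h with water allowed. Dosing was oral at 0.28 mmol/kg, suspended in 0.5% w/v CMC; controls got CMC alone. After 30 min, 0.1 ml of 1% carrageenan in saline went subplantar into the right hind paw and saline into the left. Paw thickness was read by caliper before and at 1–5 h. % inhibition = [(VR−VL)control−(VR−VL)treated]/(VR−VL)control ×100. Mean ± SEM, n = 4, one-way ANOVA vs control.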

RPMI-8226 = experiment: Growth inhibition of human RPMI8226 cells assessed as cell growth at 10^-5 M after 48 hrs by sulforhodamine B assay relative to control; type: functional; details: RPMI-8226, 48 h, read-out: Activity; procedure, shortened: as §1
A498 = experiment: Growth inhibition of human A498 cells assessed as cell growth at 10^-5 M after 48 hrs by sulforhodamine B assay relative to control; type: functional; details: A498, 48 h, read-out: Activity
Procedure, shortened: (§2)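 NCI ~60 human tumour cell line screen. Single concentration of 10^-5 M added to cultures for 48 h. End point by sulforhodamine B protein staining read spectrophotometrically. Percent growth relative to untreated control cells.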

NCI-H322M = experiment: Growth inhibition of human NCI-H322M cells assessed as cell growth at 10^-5 M after 48 hrs by sulforhodamine B assay relative to control; type: functional; details: read-out: Activity; procedure, shortened: as §1
OVCAR-3 = experiment: Growth inhibition of human OVCAR3 cells assessed as cell growth at 10^-5 M after 48 hrs by sulforhodamine B assay relative to control; type: functional; details: OVCAR-3, 48 h, read-out: Activity; procedure, shortened: as §1
[1] = Growth inhibition of human EKVX cells assessed as cell growth at 10^-5 M after 48 hrs by sulforhodamine B assay relative to control; type: functional; details: read-out: Activity; procedure, shortened: as §2
[2] = Induction of nitric oxide release in phosphate buffer at 10^-4 M at pH 7.4 after 1 hr by Griess colorimetric method in presence of N-acetylcysteine; type: physicochemical; details: pH 7.4, 1 h, 100 µM
Procedure, shortened: (§3)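 Final drug concentration 10^-4 M, added from DMF into 1:1 50 mM phosphate buffer (pH 7.4)/MeOH containing 5 × 10^-4 M N-acetylcysteine, at 37 °C. Nitrite read with Griess reagent after 10 min at room temperature, absorbance at 546 nm. Calibration with sodium nitrite standards (10–80 nmol/ml). Reported as mol NO per mol, n = 4 reaction mixtures.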

MDA-MB-435 = experiment: Growth inhibition of human MDA-MB-435 cells assessed as cell growth at 10^-5 M after 48 hrs by sulforhodamine B assay relative to control; type: functional; details: MDA-MB-435, 48 h, read-out: Activity; procedure, shortened: as §1
[3] = Growth inhibition of human OVCAR5 cells assessed as cell growth at 10^-5 M after 48 hrs by sulforhodamine B assay relative to control; type: functional; details: OVCAR-5, 48 h, read-out: Activity; procedure, shortened: as §1
[4] = Induction of nitric oxide release in phosphate buffer at 10^-4 M at pH 7.4 after 3 hrs by Griess colorimetric method in presence of N-acetylcysteine; type: physicochemical; details: pH 7.4, 3 h, 100 µM; procedure, shortened: as §3
SK-MEL-2 = experiment: Growth inhibition of human SK-MEL-2 cells assessed as cell growth at 10^-5 M after 48 hrs by sulforhodamine B assay relative to control; type: functional; details: SK-MEL-2, 48 h, read-out: Activity
Procedure, shortened: (§4)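 NCI primary screen across about 60 human tumour cell lines. Single dose of 10^-5 M, cultures incubated 48 h, end point by sulforhodamine B protein staining read spectrophotometrically. Results are given as percent growth of treated cells relative to untreated control cells.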

MCF7 = experiment: Growth inhibition of human MCF7 cells assessed as cell growth at 10^-5 M after 48 hrs by sulforhodamine B assay relative to control; type: functional; details: MCF7, 48 h, read-out: Activity; procedure, shortened: as §1
MOLT-4 = experiment: Growth inhibition of human MOLT4 cells assessed as cell growth at 10^-5 M after 48 hrs by sulforhodamine B assay relative to control; type: functional; details: MOLT-4, 48 h, read-out: Activity; procedure, shortened: as §1
KM12 = experiment: Growth inhibition of human KM12 cells assessed as cell growth at 10^-5 M after 48 hrs by sulforhodamine B assay relative to control; type: functional; details: KM12, 48 h, read-out: Activity; procedure, shortened: as §1
[5] = Growth inhibition of human UACC257 cells assessed as cell growth at 10^-5 M after 48 hrs by sulforhodamine B assay relative to control; type: functional; details: UACC-257, 48 h, read-out: Activity; procedure, shortened: as §4
[6] = Growth inhibition of human Hs 578T cells assessed as cell growth at 10^-5 M after 48 hrs by sulforhodamine B assay relative to control; type: functional; details: read-out: Activity; procedure, shortened: as §2
SK-MEL-5 = experiment: Growth inhibition of human SK-MEL-5 cells assessed as cell growth at 10^-5 M after 48 hrs by sulforhodamine B assay relative to control; type: functional; details: SK-MEL-5, 48 h, read-out: Activity; procedure, shortened: as §4
UACC-62 = experiment: Growth inhibition of human UACC62 cells assessed as cell growth at 10^-5 M after 48 hrs by sulforhodamine B assay relative to control; type: functional; details: UACC-62, 48 h, read-out: Activity; procedure, shortened: as §4
[7] = Growth inhibition of human HOP92 cells assessed as cell growth at 10^-5 M after 48 hrs by sulforhodamine B assay relative to control; type: functional; details: HOP-92, 48 h, read-out: Activity; procedure, shortened: as §2
HOP-62 = experiment: Growth inhibition of human HOP62 cells assessed as cell growth at 10^-5 M after 48 hrs by sulforhodamine B assay relative to control; type: functional; details: HOP-62, 48 h, read-out: Activity; procedure, shortened: as §2
U-251 = experiment: Growth inhibition of human U251 cells assessed as cell growth at 10^-5 M after 48 hrs by sulforhodamine B assay relative to control; type: functional; details: U-251, 48 h, read-out: Activity; procedure, shortened: as §4
NCI-H522 = experiment: Growth inhibition of human NCI-H522 cells assessed as cell growth at 10^-5 M after 48 hrs by sulforhodamine B assay relative to control; type: functional; details: NCI-H522, 48 h, read-out: Activity; procedure, shortened: as §1
SN12C = experiment: Growth inhibition of human SN12C cells assessed as cell growth at 10^-5 M after 48 hrs by sulforhodamine B assay relative to control; type: functional; details: read-out: Activity; procedure, shortened: as §4
[8] = Growth inhibition of human OVCAR4 cells assessed as cell growth at 10^-5 M after 48 hrs by sulforhodamine B assay relative to control; type: functional; details: OVCAR-4, 48 h, read-out: Activity; procedure, shortened: as §1

| SMILES | growth at 10 µM (OVCAR-8) [%] | inhibition in vivo at 280 µmol/kg (Rattus norvegicus) [%] | growth at 10 µM (RPMI-8226) [%] | growth at 10 µM (A498) [%] | growth at 10 µM (NCI-H322M) [%] | growth at 10 µM (OVCAR-3) [%] | growth at 10 µM [1] [%] | Activity [2] [mol/mol] | growth at 10 µM (MDA-MB-435) [%] | growth at 10 µM [3] [%] | Activity [4] [mol/mol] | growth at 10 µM (SK-MEL-2) [%] | growth at 10 µM (MCF7) [%] | growth at 10 µM (MOLT-4) [%] | growth at 10 µM (KM12) [%] | growth at 10 µM [5] [%] | growth at 10 µM [6] [%] | growth at 10 µM (SK-MEL-5) [%] | growth at 10 µM (UACC-62) [%] | growth at 10 µM [7] [%] | further results |
| --- | --- | --- | --- | --- | --- | --- | --- | --- | --- | --- | --- | --- | --- | --- | --- | --- | --- | --- | --- | --- | --- |
| C/C(=N\O)c1ccc(NC(=O)CSc2nnc(-c3ccccc3)n2-c2ccccc2)cc1 | 90.8 | 66 | 91.2 | 63.7 | 66.7 | 87.3 | 91.9 | 0.11 | 118 | 84.7 | 0.2 | 97.7 | 62.5 | 95.2 | 83.1 | 81.8 | 79.6 | 94.5 | 76.7 | 30.1 | growth at 10 µM (HOP-62): 64.7%; growth at 10 µM (U-251): 63.6%; growth at 10 µM (NCI-H522): 53.3%; growth at 10 µM (SN12C): 76.2%; growth at 10 µM [8]: 86.2% |
| COc1ccc(-c2nnc(SCC(=O)Nc3ccc(/C(C)=N/O)cc3)n2-c2ccccc2)cc1OC | 42.8 | 76 | 91.6 | 91.8 | 75.7 | 82 | 71.1 | 0.15 | 104 | 97 | 0.23 | 57.6 | 69.2 | 91.7 | 106 | 91.8 | 42.8 | 94.6 | 82.8 | -8.56 | growth at 10 µM (HOP-62): -26.4%; growth at 10 µM (U-251): 34.4%; growth at 10 µM (NCI-H522): 35.3%; growth at 10 µM (SN12C): 71.8%; growth at 10 µM [8]: 103% |
